Screening results (PubChem)
In the library only some 9.6% were active in any assay of this set; here they are far more common.
BaF3 parental = reduces parental Ba/F3 cell viability, JAK2V617F counter-screen. CellTiter-Glo ATP luminescence. inhibition, % at 5.6 µM. 1.1% of 220,000 active. AID 1486;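 active = inhibition above a per-campaign cutoff, the mean inhibition of all tested compounds plus 3 SD, cut at about 27% in these data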;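 note: 0% = DMSO wells and 100% = JAK Inhibitor I control wells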
MT stabilize HCS = microtubule stabilizers in HeLa cells; 0.83% of 200,000 active; HeLa tubulin immunostaining HCS, 24 h; share of cells brighter than vehicle mean+2SD; AID 2205; % tubulin-high responders, % at 10 µM;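 active = plate Z-score above 3 for both tubulin-high and condensed-nucleus cell shares, with cell loss under 80%, at 10 µM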;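 note: anti alpha tubulin signal scored within the nucleus-defined area of each cell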
L major viab = inhibitors of Leishmania major promastigote growth; Leishmania major promastigotes, resazurin fluorescence viability; inhibition, % at 10 µM; 9% of 200,000 active; AID 1063; in the data active = inhibition above about 50%;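 note: promastigotes grown with compound for 44 hours at 28 °C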
Ba/F3 V617F tox = loss of viability in JAK2V617F-driven Ba/F3 cells; Ba/F3 EpoR-JAK2V617F viability, ATP luminescence; inhibition, % at 5.6 µM; 1.1% of 220,000 active; AID 1446;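 active = inhibition above the campaign mean plus 3 SD over all tested compounds, cut at about 24% in these data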;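 note: cytokine-independent growth of Ba/F3 cells driven by EpoR plus mutant JAK2; 0% = DMSO-treated cells and 100% = JAK inhibitor I control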
APP 5UTR inh = APP translation inhibition; 0.82% of 190,000 active; inhibition, % at 2 µM; SH-SY5Y APP 5'UTR-luciferase reporter, luminescence;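 active = inhibition above a set limit, derived from the sample mean plus 3 SD, cut at about 45% in these data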
b-catenin transl = modulators of beta-catenin nuclear translocation. HeLa beta-catenin nuclear translocation, immunofluorescence imaging. nuclear translocation activity, % at 5 µM. 0.3% of 190,000 active;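 active = nuclear translocation activity above 50% at 5 µM, with a well cell count of 50 or more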;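 note: per-cell ratio of nuclear to cytoplasmic median beta-catenin stain intensity; plate controls were DMSO negative control for no effect and GSK-3 inhibitor IX positive control for full effect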
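Test system: human HeLa cell line; Doses: 5 µM primary, 0.02–20 µM confirmation; Incubation: 24 h compound exposure, 37°C; Detection: beta-catenin immunofluorescence imaging with DAPI; Read-out: beta-catenin nuclear/cytoplasmic ratio, % activation.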
The depositor's hits bear a star; . = no result given.

SMILES	BaF3 parental	MT stabilize HCS	L major viab	Ba/F3 V617F tox	APP 5UTR inh	b-catenin transl
O=C(/C=C/c1c(Cl)cccc1Cl)Nc1ccncc1	1.0	2.0	97.7*	-0.5	-52.1	.
O=[N+]([O-])c1cc(CN2CCCC2)c2cccnc2c1O	4.8	3.7	11.4	-1.7	2.8	-0.6
COc1cc(CN2CCc3ccccc3C2)ccc1O	102.6*	.	.	96.6*	.	1.0
CCOC(=O)c1c(C)n(C)c2ccc(OCC(O)Cn3nc(C)cc3C)cc12 (centres undefined)	4.3	1.8	85.6*	-2.6	10.3	.
CCCCCOC(=O)Nc1ccc(S(=O)(=O)Nc2cccc([N+](=O)[O-])c2)cc1	8.0	2.1	61.6*	0.4	8.2	1.7
Oc1ccccc1-c1cc(-c2ccco2)[nH]n1	2.9	1.6	1.4	-3.9	-114.8	3.9
Oc1ccc(/C=N/Nc2cc(N3CCOCC3)nc(N3CCOCC3)n2)cc1O	7.8	4.4	-11.0	23.0	10.9	-1.4
O=C(Nc1nccs1)c1cccc(N2C(=O)c3cccc4c([N+](=O)[O-])ccc(c34)C2=O)c1	2.6	2.3	73.0*	2.1	14.5	.
O=c1c2ccccc2c(C=NC2CCN(Cc3ccccc3)CC2)c(O)n1Cc1ccc2c(c1)OCO2	7.4	2.0	87.1*	-1.4	-15.1	-0.5
O=C(Cc1ccc([N+](=O)[O-])cc1)N/N=C/c1ccc([N+](=O)[O-])o1	3.1	1.8	100.1*	-2.2	1.5	-0.1
CCC(=O)N1CCN(c2ccc(NC(=S)NC(=O)c3ccc(OC)c([N+](=O)[O-])c3)cc2)CC1	3.9	2.8	53.5*	-3.5	-12.0	-0.3
Cc1ccc(-n2nc(C)c3c2NC2=C(C(=O)CC(C)(C)C2)C3c2ccccc2OCC(=O)O)cc1 (centres undefined)	6.4	5.0	-18.6	3.1	3.8	-3.4
CCOc1ccc(C2NC(=O)NC(C)=C2[N+](=O)[O-])cc1OC (centres undefined)	15.3	.	.	-0.6	.	-0.4
O=C(CN1CCCCC1)N=Nc1c(O)[nH]c2ccccc12	8.3	5.3	7.7	2.8	-1.8	-1.1
CC1=C(C(=O)Nc2nc3ccccc3s2)C(c2ccco2)C(C#N)=C(SCC(=O)NC2CCCCC2)N1 (centres undefined)	-1.2	3.1	73.0*	-5.5	-9.1	3.2
O=C(c1ccc(COc2ccc(Cl)cc2)o1)N1CCN(Cc2ccc3c(c2)OCO3)CC1	8.6	3.5	48.0	5.5	6.6	0.1
c1cn(CCCNC2=NCCCCC2)cn1	90.7*	1.3	-4.9	1.6	-7.5	-7.0
Cc1cc(C)c2cc(CN(CCN3CCCC3)C(=O)Nc3ccc(F)cc3)c(=O)[nH]c2c1	11.9	4.5	43.6	4.9	-8.2	-2.5
CN1/C(=C\C(=O)c2ccccc2Cl)c2ccccc2CC1(C)C	2.5	0.9	70.3*	-1.2	-8.8	-0.1
Cc1c(N)cc[n+](CC(=O)c2ccccc2)c1C	63.2*	1.7	-8.3	80.7*	19.7	-4.5
O=C(CCn1c(=O)sc2ccccc21)NCc1ccco1	5.8	3.1	-4.4	-4.0	2.5	-1.7
CCc1ccc(N/C(N)=N/c2nc(CSc3ccccn3)cc(=O)[nH]2)cc1	6.9	16.8*	2.9	0.8	-3.7	1.2
O=C(CCc1ccccc1)Nc1ccccc1	-3.9	2.2	-6.0	-1.9	-29.3	-1.6
C=CCNC(=S)/C(=C(/[O-])c1ccccc1Br)[n+]1ccccc1	-1.3	1.3	14.2	-2.9	3.1	-3.4
COC(=O)c1c(-c2c(Cl)cccc2Cl)noc1NC(=O)NN1CCCCC1	4.9	.	.	1.4	.	0.9
SMILES	BaF3 parental	MT stabilize HCS	L major viab	Ba/F3 V617F tox	APP 5UTR inh	b-catenin transl
COc1cccc(C2=CC(c3ccc(OC)c(OC)c3OC)n3nnnc3N2)c1 (centres undefined)	10.6	3.5	78.5*	-1.7	-26.8	1.2
CC(C)(C)NC(=O)C(c1ccncc1)N(C(=O)Cn1nnc(-c2ccc(F)cc2)n1)c1cccc(F)c1 (centres undefined)	-1.8	2.5	7.6	2.5	1.5	0.1
Cc1cc(N/N=C/c2cccc(Cl)c2)nc(NCc2ccccc2)n1	2.3	5.8	77.1*	-4.6	-34.5	0.4
Cc1nc(C/C(=N\Nc2ccccc2)c2ccc(O)cc2O)cs1	1.5	4.1	11.5	-4.1	4.6	-1.3
COc1ccccc1C(=O)Nc1ccc(Cc2ccncc2)cc1	5.5	1.0	8.9	-1.4	-5.4	-1.4
Cn1c(=O)c2[nH]c(N=NNc3ccccc3F)nc2n(C)c1=O	2.7	.	.	-0.3	.	2.0
C=CCN1C(=O)/C(=C\c2ccc(Oc3nc(N4CCOCC4)nc(N4CCOCC4)n3)c(OC)c2)SC1=S	4.0	2.4	53.8*	4.3	1.4	5.4
O=C(CCc1ccccc1)Nc1ccc2ccccc2n1	8.2	2.2	2.3	0.4	-140.4	2.5
